Activity calls are given as the source filed them. The rule behind the calls is not given here. Where a SMILES comes first, the peptide text is derived from it. The star is where a group is joined. Doxorubicin(Traut) = COc1cccc2c1C(=O)c1c(O)c3c(c(O)c1C2=O)C[C@@](O)(C(=O)CO)C[C@@H]3O[C@H]1C[C@H](NC(=N)CCCS*)[C@H](O)[C@H](C)O1; βAla = NCCC(=O)O
Assays:
[1] = Inhibition of cell proliferation in HEK293 cells at 5 uM after 24 hrs by MTT or MTS assay relative to control; type: cell-based; details: human
[2] = Drug uptake in human MCF7 cells nucleus at 5 uM after 1 to 24 hrs by DAPI staining based fluorescence microscopic method; type: ADME, subcellular; details: mcf7, 5 µM
How it was run: (§1)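 1×10^4 cells per chamber were allowed to attach and then cultured overnight. Compounds were added at 5 μM final in fresh medium for 1 h or 24 h, with untreated cells as control. Cells were then washed with DPBS and fixed in 4% paraformaldehyde for 30 min.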

[3] = Drug uptake in human SKOV3 cells nucleus at 5 uM after 1 to 24 hrs by DAPI staining based fluorescence microscopic method; type: ADME, subcellular; details: sk-ov-3, 5 µM; how it was run: as §1
SK-OV-3 [4] = experiment: Inhibition of cell proliferation in human SKOV3 cells at 5 uM after 72 hrs by MTT or MTS assay relative to control; type: functional; details: SK-OV-3, 72 h
[5] = Drug uptake in human HT1080 cells at 50 uM after 3 hrs by flow cytometry; type: ADME, cell-based; details: ht-1080, 3 h
[6] = Inhibition of cell proliferation in HEK293 cells at 5 uM after 72 hrs by MTT or MTS assay relative to control; type: cell-based; details: human
How it was run: (§2)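 Seeding was 5000 cells/well for HEK-293, SKOV-3 and HT-1080, and 50,000 for CCRF-CEM, 24 h before dosing. CCRF-CEM was grown in RPMI and the others in EMEM with 10% FBS. Compounds were given at 5 μM for 24 or 72 h at 37 °C, with water/0.025% DMSO as negative control. Adherent lines received fresh medium before adding MTT (595 nm) or MTS (490 nm). Background-corrected OD is expressed as percent of control; triplicate runs.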

HT-1080 [7] = experiment: Inhibition of cell proliferation in human HT1080 cells at 5 uM after 24 hrs by MTT or MTS assay relative to control; type: functional; details: for inhibition at 5 µM: HT-1080, 24 h; how it was run: as §2
[8] = Drug uptake in human HT1080 cells nucleus at 5 uM after 1 to 24 hrs by DAPI staining based fluorescence microscopic method; type: ADME, subcellular; details: ht-1080, 5 µM; how it was run: as §1
[9] = Drug uptake in human MDA-MB-468 cells nucleus at 5 uM after 1 to 24 hrs by DAPI staining based fluorescence microscopic method; type: ADME, subcellular; details: mda-mb-468, 5 µM; how it was run: as §1
HT-1080 [10] = experiment: Inhibition of cell proliferation in human HT1080 cells at 5 uM after 72 hrs by MTT or MTS assay relative to control; type: functional; details: for inhibition at 5 µM: HT-1080, 72 h
[11] = Drug uptake in human CCRF-CEM cells at 50 uM after 3 hrs by flow cytometry; type: ADME, cell-based
CCRF-CEM [12] = experiment: Inhibition of cell proliferation in human CCRF-CEM cells at 5 uM after 24 hrs by MTT or MTS assay relative to control; type: functional; how it was run: as §2
CCRF-CEM [13] = experiment: Inhibition of cell proliferation in human CCRF-CEM cells at 5 uM after 72 hrs by MTT or MTS assay relative to control; type: functional; how it was run: as §2
[14] = Drug uptake in HEK293 cells at 50 uM after 3 hrs by flow cytometry; type: ADME, cell-based; details: human, hek293, 3 h
SK-OV-3 [15] = experiment: Inhibition of cell proliferation in human SKOV3 cells at 5 uM after 24 hrs by MTT or MTS assay relative to control; type: functional; details: SK-OV-3, 24 h
C2C12 [16] = experiment: Induction of FeCl2-mediated ROS generation in mouse C2C12 cells at 0.5 uM after 72 hrs by H2DCFDA staining based flow cytometry relative to control; type: cell-based; details: c2c12, 72 h
How it was run: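 C2C12 cells were seeded in DMEM with 10% FBS and cultured 24 h. They were then incubated 72 h in serum-free DMEM with 10 μM Fe²⁺ (FeCl₂), with or without compound at 0.5 μM. Cells were harvested and stained with 10 μM H₂DCFDA in HBSS for 30 min at 37 °C before flow cytometry. The mean signal of 5000 cells is expressed as fold of control; experiments were done twice.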

[17] = Cytotoxicity against mouse C2C12 cells assessed as cell viability at 5 uM after 72 hrs by MTT assay relative to control; type: cell-based; details: read-out: Activity
How it was run: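 C2C12 mouse myoblasts grown in DMEM with 10% FBS, seeded at 10,000 cells/well 24 h before dosing. Compound exposure for 72 h at 37 °C, then MTT read-out. Viability expressed relative to untreated control, set at 100%. Run in triplicate.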

C2C12 [18] = experiment: Induction of ROS generation in mouse C2C12 cells at 0.5 uM after 72 hrs by H2DCFDA staining based flow cytometry relative to control; type: cell-based; details: c2c12, 72 h
[19] = Drug uptake in human SKOV3 cells at 50 uM after 3 hrs by flow cytometry; type: ADME, cell-based; details: sk-ov-3, 3 h
[20] = Drug uptake in human SKOV3 cells at 5 uM after 3 hrs by flow cytometry; type: ADME, cell-based; details: sk-ov-3, 3 h
How it was run: (§3)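 Adherent cells were plated at 5×10^4 per well in serum-free medium and left overnight, then exposed to 5 μM compound for 3 h at 37 °C, with untreated cells as control. Cells were washed with DPBS, trypsinised for 5 min and washed twice. Flow cytometry read the Texas Red channel, giving the mean fluorescence of 10,000 cells, in triplicate.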

[21] = Drug uptake in human HT1080 cells at 5 uM after 3 hrs by flow cytometry; type: ADME, cell-based; details: ht-1080, 3 h; how it was run: as §3

| SMILES | inhibition at 24 h, 5 µM [1] [%] | Drug uptake [2] | Drug uptake [3] | inhibition at 5 µM (SK-OV-3 [4]) [%] | Drug uptake [5] | inhibition at 72 h, 5 µM [6] [%] | inhibition at 5 µM (HT-1080 [7]) [%] | Drug uptake [8] | Drug uptake [9] | inhibition at 5 µM (HT-1080 [10]) [%] | inhibition at 5 µM (CCRF-CEM [12]) [%] | inhibition at 5 µM (CCRF-CEM [13]) [%] | inhibition at 5 µM (SK-OV-3 [15]) [%] | viability at 72 h, 5 µM [17] [%] | fold change (FC) (C2C12 [18]) | also measured |
| --- | --- | --- | --- | --- | --- | --- | --- | --- | --- | --- | --- | --- | --- | --- | --- | --- |
| COc1cccc2c1C(=O)c1c(O)c3c(c(O)c1C2=O)C[C@@](O)(C(=O)CO)C[C@@H]3O[C@H]1C[C@H](NC(=N)CCCSSc2ccccn2)[C@H](O)[C@H](C)O1 | 66 | Active | Active | 39 | Active | 60 | 80 | Active | Active | 68 | 46 | 73 | 72 | – | – | Drug uptake [11]: Active; Drug uptake [14]: Active |
| COc1cccc2c1C(=O)c1c(O)c3c(c(O)c1C2=O)C[C@@](O)(C(=O)CO)C[C@@H]3O[C@H]1C[C@H](NC(=N)CCCS)[C@H](O)[C@H](C)O1 | 61 | Active | Active | 42 | – | 64 | 62 | Active | Active | 68 | 48 | 73 | – | – | – | – |
| COc1cccc2c1C(=O)c1c(O)c3c(c(O)c1C2=O)C[C@@](O)(C(=O)CO)C[C@@H]3O[C@H]1C[C@H](NC(=N)CCCSSC[C@@H]2NC(=O)[C@H](CCCNC(=N)N)NC(=O)[C@H](Cc3c[nH]c4ccccc34)NC(=O)[C@H](CCCNC(=N)N)NC(=O)[C@H](Cc3c[nH]c4ccccc34)NC(=O)[C@H](CCCCNC(=O)CCN)NC(=O)[C@H](Cc3c[nH]c4ccccc34)NC(=O)[C@H](CCCNC(=N)N)NC(=O)[C@H](Cc3c[nH]c4ccccc34)NC(=O)[C@H](CCCNC(=N)N)NC2=O)[C@H](O)[C@H](C)O1 (cyclo(C(Doxorubicin(Traut))RWRWK(βAla)WRWR)) | – | Active | Active | – | Active | – | – | Active | Active | – | – | – | – | 71 | 1.05 | Activity (C2C12 [16]): Non-Toxic; Drug uptake [19]: Active |
| N=C(N)NCCC[C@@H]1NC(=O)[C@H](CS)NC(=O)[C@H](CCCNC(=N)N)NC(=O)[C@H](Cc2c[nH]c3ccccc23)NC(=O)[C@H](CCCNC(=N)N)NC(=O)[C@H](Cc2c[nH]c3ccccc23)NC(=O)[C@H](CCCCNC(=O)CCN)NC(=O)[C@H](Cc2c[nH]c3ccccc23)NC(=O)[C@H](CCCNC(=N)N)NC(=O)[C@H](Cc2c[nH]c3ccccc23)NC1=O (cyclo(CRWRWK(βAla)WRWR)) | – | – | – | – | – | – | – | – | – | – | – | – | – | – | – | inhibition (HT-1080 [7]): inactive; inhibition (CCRF-CEM [12]): inactive; inhibition (CCRF-CEM [13]): inactive |
| COc1cccc2c1C(=O)c1c(O)c3c(c(O)c1C2=O)C[C@@](O)(C(=O)CO)C[C@@H]3O[C@H]1C[C@H](N)[C@H](O)[C@H](C)O1 [DOXORUBICIN] | 57 | Active | Active | 51 | – | – | 66 | Active | Active | – | 45 | 69 | 66 to 76 | 28.6 | 1.09 | Drug uptake [20]: Active; fold change (FC) (C2C12 [16]): 3.48; inhibition (HT-1080 [10]): inactive; Drug uptake [21]: Active |
